Compound activity (PubChem)
KDM4C inh: inhibitors of GASC-1 (KDM4C) histone demethylase, primary screen, biochemical, single concentration HTS | Lysine-specific demethylase 4C (Homo sapiens), Q9H3R0 | GST-KDM4C 2-372, H3K9me3 peptide, LANCE TR-FRET | inhibition, % at 12.5 µM | actives 0.15% (n = 96,000);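 active means mean replicate inhibition above about 25%, with at least 55% of replicates also reaching it, limit read from the data, passing the limit was not always enough; inconclusive means only one of those two conditions met; inactive means neither condition met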
Target sequence (Q9H3R0 2-372 limits assumed): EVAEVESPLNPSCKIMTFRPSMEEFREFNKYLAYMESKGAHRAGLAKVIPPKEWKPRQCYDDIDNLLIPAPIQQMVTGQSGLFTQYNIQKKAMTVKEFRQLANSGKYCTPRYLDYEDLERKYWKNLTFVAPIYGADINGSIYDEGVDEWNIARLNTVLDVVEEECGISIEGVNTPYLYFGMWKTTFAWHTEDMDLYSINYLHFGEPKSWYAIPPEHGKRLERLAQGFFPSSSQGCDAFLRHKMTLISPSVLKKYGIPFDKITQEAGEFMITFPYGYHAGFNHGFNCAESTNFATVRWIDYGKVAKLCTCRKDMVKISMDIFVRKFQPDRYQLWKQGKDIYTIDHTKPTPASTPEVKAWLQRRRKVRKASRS
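material = GST-tagged GASC-1 (JMJD2C) catalytic fragment, aa 2-372 | amount = enzyme final amount 10 nM | medium = HEPES buffer, pH 7.5, plus ascorbate | also added = H3K9me3 peptide substrate, Fe(II), 2-oxoglutarate | dosing = single dose | times = 30 min demethylation and 1 h detection at room temperature | detection = LANCE TR-FRET | read-out basis = Fall in 671/618 emission ratio as inhibition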
IDH1 mut inh: inhibitors of IDH1 R132H reductase, primary screen, biochemical, plate reader, single point | Isocitrate dehydrogenase [NADP] cytoplasmic (Homo sapiens), O75874 | diaphorase/resazurin fluorescence, 60 min | inhibition, % at 10 µM | actives 0.18% (n = 70,000); in the data active means inhibition above about 34%; inconclusive means no clear call, values can overlap the other calls; inactive means below about 11%;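 further: 0% = DMSO and 100% = no enzyme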
Pf Dd2 inh: P. falciparum Dd2 growth inhibitors, primary screen, SYBR Green fluorescence, single dose replicates | activity change, % at 10 µM | 72 h; stronger effect = lower value | AID 1159554, 2015 | actives 2.3% (n = 94,000); in the data active means activity change below about -80%; inconclusive means no clear call, values can overlap the other calls
T cruzi growth-1: T. cruzi intracellular proliferation inhibitors, primary screen, cell-based, beta-gal Tulahuen parasites, NIH3T3 host, luminescence | T. cruzi beta-gal in NIH3T3, GalScreen luminescence, 90 h | inhibition, % at 8.34 µM | actives 5.9% (n = 77,000);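 active means mean inhibition above about 93%, with at least 55% of replicates each passing it, limit read from the data, passing the limit was not always enough; inconclusive means only one of those two conditions holds; inactive means neither condition holds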
T cruzi growth-2: T. cruzi intracellular proliferation inhibitors, confirmation, cell-based, NIH3T3 host, beta-gal parasite, luminescence, cherry-pick. shares compounds with T cruzi growth-1. T. cruzi beta-gal in NIH3T3, GalScreen luminescence, 90 h. inhibition, % at 8.35 µM. actives 72% (n = 5,600). AID 651739, 2012;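 active means mean replicate inhibition above about 95% and at least 55% of replicates individually reaching it, limit read from the data; inconclusive means only one of the two criteria is met; inactive means neither criterion is met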
T cruzi growth-3: inhibitors of intracellular T. cruzi replication, confirmation, NIH3T3 host cells, beta-gal parasites, cherry-pick, set 2; shares compounds with T cruzi growth-1; T. cruzi beta-gal in NIH3T3, GalScreen luminescence, 90 h; inhibition, % at 2.09 µM; actives 21% (n = 5,600); AID 651740, 2012;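 active means mean inhibition above about 95%, with at least 55% of replicates also reaching it, limit read from the data; inconclusive means meets just one of the two conditions; inactive means meets neither condition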;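 further: plate controls were neutral control median for no effect and positive control median for full effect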
NIH3T3 tox: cytotoxicity in mouse NIH/3T3 fibroblasts, confirmation, cytotoxicity control for T. cruzi proliferation inhibitor project, cell-based, cherry-pick, single point; shares compounds with T cruzi growth-1; NIH/3T3 viability, CellTiter-Glo ATP luminescence, 90 h; cytotoxicity (signal decrease), % at 8.35 µM; actives 14% (n = 5,600);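 active means mean signal decrease across replicates above about 35% based on untreated-well scatter, with enough replicates individually passing, limit read from the data; inconclusive means no rule stated though some were filed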;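 further: 0% = median of neutral control wells and 100% = median of positive control wells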
3T3 cytotox 2: NIH/3T3 fibroblast cytotoxicity, confirmation, cytotoxicity control, cell-based, cherry-pick, single point, set 2; inhibition, % at 24.9 µM; shares compounds with T cruzi growth-1; actives 56% (n = 5,600); NIH/3T3 viability, CellTiter-Glo ATP luminescence, 90 h;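 active means mean loss of cell viability signal at or above a set limit, and enough replicates individually reaching it; inconclusive means meets only the mean limit or only the replicate share; inactive means meets neither condition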;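 further: 0% = median of neutral control wells and 100% = median of positive control wells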
An asterisk follows results filed as active; ? = inconclusive; . = no result given. The list is not random: actives were taken first. Their share in the collection is about 5.9%.

SMILES | KDM4C inh | IDH1 mut inh | Pf Dd2 inh | T cruzi growth-1 | T cruzi growth-2 | T cruzi growth-3 | NIH3T3 tox | 3T3 cytotox 2
Cc1ccc(-c2ccc3c(c2)O[C@@H](CN(C)C(=O)Nc2ccc(F)cc2)[C@H](C)CN([C@@H](C)CO)S3(=O)=O)cc1 | -4 | . | -5 | 119* | 95* | 42 | 43* | 35*
CCCC(=O)n1nc(-c2ccccc2)nc1NCc1ccco1 | . | 0 | . | . | . | . | . | .
CC(C)(O)/C=C/C1=CC(O)C(C)(O)CC1O (centres undefined) | . | 0 | . | . | . | . | . | .
CCCC#Cc1ccc2c(c1)O[C@@H](CN(C)S(C)(=O)=O)[C@H](C)CN([C@H](C)CO)S2(=O)=O | 0 | 0 | -12 | 15 | . | . | . | .
COc1ccc(S(=O)(=O)Nc2ccc3c(c2)C(=O)N([C@@H](C)CO)C[C@@H](C)[C@H](CN(C)Cc2ccc(Cl)c(Cl)c2)O3)cc1 | 1 | 0 | -22 | 121* | 96* | 68 | 40* | 105*
N#C[C@@H]1[C@H](c2ccc(C#CC3CCCCC3)cc2)[C@H](CO)N1S(=O)(=O)c1ccccc1 | -1 | . | -71 | 80 | . | . | . | .
COc1ccccc1CNC(=O)C[C@@H]1CC[C@@H]2[C@H](COC[C@H](O)CN2Cc2cccc(-c3ccncc3)c2)O1 | 3 | . | . | 117* | 83 | 73 | -12 | 55*
CCc1cnc(N2[C@H](C#N)[C@H](c3ccccc3)[C@H]2CO)s1 | -1 | . | 26 | -7 | . | . | . | .
CCC(=O)N1C[C@@H](C)[C@H](OC)CN(C)C(=O)c2cc(NC(=O)Nc3ccccc3)ccc2OC[C@@H]1C | 0 | 0 | 27 | -34 | . | . | . | .
C[C@H]1CN([C@@H](C)CO)S(=O)(=O)c2ccc(C#CCN(C)C)cc2O[C@@H]1CN(C)C(=O)C1CC1 | -1 | 3 | -8 | 111* | 109* | 99* | 5 | 5
C[C@@H]1CN([C@H](C)CO)C(=O)c2cc(NS(=O)(=O)c3ccc(Cl)cc3)ccc2O[C@@H](C)CCCCO[C@H]1CN(C)C(=O)C1CCCCC1 | 0 | . | -30 | ? | 96* | 61 | 19 | 100*
C[C@H](CO)N1C[C@H](C)[C@@H](CN(C)Cc2ccc(C(F)(F)F)cc2)OCCCC[C@H](C)Oc2ccc(NC(=O)Nc3ccc(F)cc3)cc2C1=O | 0 | . | -11 | ? | 95 | 110* | 10 | 13
C[C@H](CO)N1C[C@H](C)[C@H](CN(C)C(=O)Nc2ccc3c(c2)OCO3)Oc2cc(C#Cc3cccnc3)ccc2S1(=O)=O | -2 | -10 | ? | 101* | 48 | -12 | -3 | 8
CO[C@H](CN(C)C(=O)Nc1ccc(F)cc1)[C@H](C)CN(Cc1ccccc1Cl)[C@H](C)CO | 1 | 0 | -23 | -34 | . | . | . | .
CCc1cnc(N2[C@@H](C#N)[C@H](c3ccc(C#Cc4ccccc4F)cc3)[C@@H]2CO)s1 | -1 | . | -44 | 110* | 105* | 94 | 11 | 2
